Measurements gathered from unrelated publications.
Protocols differ between the studies behind these lines.
Cell line: NCI-H226
Read-out: cell growth or viability

O=C1NCCc2[nH]c(-c3ccncc3)cc21
IC50: > 10 µM

COc1ccc(-c2ccc(-c3ccc(C(=N)N)nc3)s2)cc1Cl
GI50 (SRB): 1.92 µM

c1ccc2cc(Cn3cc[n+](Cc4ccc5ccccc5c4)c3)ccc2c1
TGI (SRB): 14.3 µM

COc1cc(-c2ccc(-c3ccc(C(=N)N)nc3)s2)cc(OC)c1OC
GI50 (SRB): 10.8 µM

CCCc1n(Cc2ccc3ccccc3n2)cc[n+]1Cc1ccc2ccccc2c1
TGI (SRB): 7.6 µM

COc1ccc(C(=O)/C=C/c2cccc(Br)c2)cc1S(N)(=O)=O
GI50 (SRB; 48 h): 2.8 µM

Cc1n(Cc2ccc3ccccc3n2)cc[n+]1Cc1ccc2ccccc2c1
TGI (SRB): 10.9 µM

COc1ccc(C(=O)/C=C/c2ccc3ccccc3c2)cc1S(N)(=O)=O
GI50 (SRB; 48 h): 2.3 µM

CC(=O)O[C@H]1C(=O)[C@@]2(C)[C@H]([C@H](OC(=O)c3ccccc3)[C@]3(O)C[C@H](OC(=O)[C@H](O)[C@@H](NC(=O)c4ccccc4)c4ccccc4)C(C)=C1C3(C)C)[C@]1(OC(C)=O)CO[C@@H]1C[C@@H]2O
IC50 (SRB): 0.0043 µM

NC(=O)c1cc(Cl)ccc1NC(=O)COc1ccccc1
GI50 (SRB): > 100 µM

COC(=O)/C=C/C=C/c1ccc2c(c1)OCO2
IC50 (SRB): 99.1 µM

COc1ccc(C(=O)/C=C/c2ccc(Cl)c(Cl)c2)cc1S(N)(=O)=O
GI50 (SRB; 48 h): 3 µM

S=C([S][Au-][P+](CCCCCC[P+]([Au-][S]C(=S)n1cccn1)(c1ccccc1)c1ccccc1)(c1ccccc1)c1ccccc1)n1cccn1
GI50 (SRB): 6.63 µM

COc1ccc(C(=O)/C=C/c2cccc(Cl)c2)cc1S(N)(=O)=O
GI50 (SRB; 48 h): 2.8 µM

CCCCc1n(Cc2ccc3ccccc3n2)cc[n+]1Cc1ccc2ccccc2n1
TGI (SRB): 13.6 µM

COc1ccc(C(=O)/C=C/c2cc3c(cc2Br)OCO3)cc1S(N)(=O)=O
GI50 (SRB; 48 h): 2.8 µM

COc1cc([C@@H]2c3cc4c(cc3[C@@H](O[C@@H]3O[C@@H]5CO[C@@H](C)O[C@H]5[C@H](O)[C@H]3O)[C@H]3COC(=O)[C@H]23)OCO4)cc(OC)c1O
IC50 (MTT; 72 h): 0.39 µM
